{"data": "Measured values gathered from unrelated publications", "ALOX5": "Polyunsaturated fatty acid 5-lipoxygenase (ALOX5, Homo sapiens, UniProt P09917)", "Dipeptidyl peptidase 8": "Dipeptidyl peptidase 8 (Homo sapiens, UniProt Q6V1X1)", "HTR1D": "5-hydroxytryptamine receptor 1D (HTR1D, Homo sapiens, UniProt P28221)", "note": "Lines come from different studies, so protocols differ."}
{"SMILES": "CCCCCc1cc(O)c2c(c1)OC(C)(CCC=C(C)C)C=C2 (stereo not shown)", "target": "ALOX5", "assay": "enzyme activity, inhibitor", "endpoint": "IC50", "value": "1.6 µM"}
{"SMILES": "CC[C@H]1NC(=O)[C@@H]2CSC(=N2)[C@H](Cc2ccccc2)N(C)C(=O)[C@@H]2CCCN2C(=O)[C@H](C(C)C)N(C)C(=O)[C@H](Cc2ccccc2)OC(=O)[C@H](C)[C@@H](C)NC(=O)[C@@H]([C@@H](C)O)NC(=O)[C@@H](CC(C)C)N(C)C(=O)[C@@H]2CSC1=N2", "target": "Dipeptidyl peptidase 8", "assay": "enzyme activity, inhibitor", "endpoint": "IC50", "value": "6.41 µM"}
{"SMILES": "CC(C)Cc1ccc([C@H](C)C(=O)O)cc1", "target": "Histone acetyltransferase KAT2B (KAT2B, Homo sapiens, UniProt Q92831)", "assay": "enzyme activity, inhibitor, mobility shift", "endpoint": "IC50", "value": "~6000 µM"}
{"SMILES": "CCOc1ccccc1N1CCN(Cc2coc3ccccc3c2=O)CC1", "target": "HTR1D", "assay": "ligand displacement, radioligand", "endpoint": "Ki", "value": "0.633 µM"}
{"SMILES": "NCCC[C@H](N)C(=O)O", "target": "Arginase (Schistosoma mansoni, UniProt Q6WVP6)", "assay": "enzyme activity, inhibitor, absorbance", "endpoint": "Ki", "value": "1900 µM"}
{"SMILES": "O=C(CCCN1CCN(c2ccccc2)CC1)c1ccc(F)cc1", "target": "HTR1D", "assay": "ligand displacement, radioligand", "endpoint": "Ki", "value": "0.169 µM"}
{"SMILES": "C#CCNC(=O)c1cc2ccc(N(CC)CC)cc2oc1=O", "target": "Acetylcholinesterase (Ache, Mus musculus, UniProt P21836)", "assay": "enzyme activity, inhibitor, Ellman", "setting": "pH 7.6", "endpoint": "IC50", "value": "1 µM"}
{"SMILES": "CC(C)C[C@@H]1C(=O)N[C@H]([C@@H](C)O)C(=O)N[C@H](C)[C@@H](C)C(=O)O[C@@H](Cc2ccccc2)C(=O)N(C)[C@@H](C(C)C)C(=O)N2CCC[C@H]2C(=O)N(C)[C@H](Cc2ccccc2)C2=N[C@@H](CS2)C(=O)N[C@H](C)C2=N[C@@H](CS2)C(=O)N1C", "target": "Dipeptidyl peptidase 8", "assay": "enzyme activity, inhibitor", "endpoint": "IC50", "value": "16.6 µM"}
{"SMILES": "COc1ccc(C(=O)CCN2CCN(c3ccccc3OC)CC2)cc1", "target": "HTR1D", "assay": "ligand displacement, radioligand", "endpoint": "Ki", "value": "0.062 µM"}
{"SMILES": "O=C(NO)c1ccccc1", "target": "Histone deacetylase 6, CD2 (hdac6, Danio rerio, UniProt F8W4B7)", "assay": "enzyme activity, inhibitor, fluorescence", "endpoint": "IC50", "value": "3.42 µM"}
{"SMILES": "Cc1cccc(N2CCN(Cc3coc4ccc(Cl)cc4c3=O)CC2)c1C", "target": "HTR1D", "assay": "ligand displacement, radioligand", "endpoint": "Ki", "value": "0.546 µM"}
{"SMILES": "C[C@@]1(F)[C@H](O)[C@@H](COP(=O)(O)OP(=O)(O)OP(=O)(O)O)O[C@H]1n1ccc(=O)[nH]c1=O", "target": "DNA polymerase subunit gamma-1 (POLG, Homo sapiens, UniProt P54098)", "assay": "enzyme activity, inhibitor", "endpoint": "IC50", "value": "> 100 µM"}
{"SMILES": "OC12CCCCC1C(c1ccccc1)NCC2 (stereo not shown)", "target": "Sodium-dependent serotonin transporter (Slc6a4, Rattus norvegicus, UniProt P31652)", "assay": "ligand displacement, radioligand", "endpoint": "Ki", "value": "> 20 µM"}
{"SMILES": "C[C@]12CCc3c(ccc4cc(O)ccc34)[C@@H]1CCC2=O", "target": "ksi (Comamonas testosteroni, UniProt P00947)", "assay": "enzyme activity, inhibitor, absorbance", "endpoint": "Ki", "value": "5 µM"}
{"SMILES": "COc1cc(Nc2ncc(F)c(Nc3ccc4c(n3)NC(=O)C(C)(C)O4)n2)cc(OC)c1OC", "target": "ALOX5", "assay": "enzyme activity, inhibitor", "endpoint": "IC50", "value": "5.01 µM"}
{"SMILES": "C[C@H](NC(=O)[C@@H](CCC(=O)O)NC(=O)CN1CCN(CC(=O)O)CCN(CC(=O)O)CCN(CC(=O)O)CC1)C(=O)N[C@@H](Cc1ccc(O)cc1)C(=O)NCC(=O)N[C@@H](Cc1c[nH]c2ccccc12)C(=O)N[C@H](C(=O)N[C@@H](CC(=O)O)C(=O)N[C@@H](Cc1cccc2ccccc12)C(N)=O)c1ccccc1", "target": "Gastrin/cholecystokinin type B receptor (Rattus norvegicus, UniProt P30553)", "assay": "ligand displacement, radioligand", "endpoint": "IC50", "value": "0.0568 µM"}
